# CHRM4 PAM: potentiates acetylcholine response at human M4 receptor. P08173. CHO-K1 hM4/Gqi5, Fluo-8 calcium fluorescence, ACh EC20; 0% = ACh EC20, 100% = maximal ACh. activation, % at 3 µM. hit rate 0.4% among 360,000. AID 624126;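 active means activation above its plate's cutoff, the mean activation of sample wells plus 3 SD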
# Target sequence (P08173 whole entry, looked up): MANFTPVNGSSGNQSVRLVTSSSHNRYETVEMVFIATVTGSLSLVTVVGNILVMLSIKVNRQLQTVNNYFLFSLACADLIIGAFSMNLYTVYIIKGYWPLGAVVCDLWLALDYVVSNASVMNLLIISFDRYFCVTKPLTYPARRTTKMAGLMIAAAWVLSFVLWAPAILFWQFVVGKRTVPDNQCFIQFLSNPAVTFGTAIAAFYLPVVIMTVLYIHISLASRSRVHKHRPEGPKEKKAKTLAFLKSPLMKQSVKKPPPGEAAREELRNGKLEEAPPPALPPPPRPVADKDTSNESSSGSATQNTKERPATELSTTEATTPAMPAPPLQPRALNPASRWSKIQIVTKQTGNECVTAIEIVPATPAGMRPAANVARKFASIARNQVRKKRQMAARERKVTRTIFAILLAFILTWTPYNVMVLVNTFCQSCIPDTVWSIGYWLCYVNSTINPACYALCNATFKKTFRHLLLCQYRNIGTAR
# CHRM4 antagonist: blocks acetylcholine activation of human M4 receptor | P08173 | CHO-hM4 cells, ACh EC80, Fluo-8 calcium fluorescence | inhibition, % at 3 µM | hit rate 0.73% among 360,000;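 active means inhibition above its plate's cutoff, the mean inhibition of sample wells plus 3 SD, cut at about 27% in these data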;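 further: 0% = acetylcholine EC80 with DMSO and 100% = DMSO without agonist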
# CHRM5 agonist: CHRM5 agonism in calcium assay; P08912; CHO-K1 hM5 cells, Fluo-8 calcium fluorescence; 0% DMSO wells, 100% maximal acetylcholine response; activation, % at 3 µM; hit rate 0.19% among 360,000; AID 624037;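 active means activation above the run's mean over test compounds plus 3 SD, cut at about 23% in these data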;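 further: signal is peak over basal fluorescence ratio across the kinetic read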
# M4 ag: agonists of human muscarinic M4 receptor (CHRM4). hit rate 0.14% among 360,000. activation, % at 3 µM. AID 624127. CHO-K1 hM4/Gqi5, Fluo-8 calcium fluorescence; vehicle 0%, full acetylcholine response 100%;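 active means activation above the run mean over all test wells plus 3 SD, cut at about 32% in these data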;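 further: peak over basal fluorescence ratio per well then scaled between controls; 0% = DMSO wells and 100% = acetylcholine at EC100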
# CHRM5 antagonist: blocks acetylcholine activation of human M5 receptor; P08912; hit rate 0.59% among 360,000; inhibition, % at 3 µM; CHO-hM5 cells, Fluo-8 calcium fluorescence, ACh EC80;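 active means inhibition above a per-plate cutoff, the mean of that plate's test compounds plus 3 SD, cut at about 27% in these data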;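 further: 0% = acetylcholine EC80 with DMSO and 100% = DMSO without agonist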
# CHRM5 PAM: CHRM5 positive allosteric modulation | CHO-K1 hM5, Fluo-8 calcium, ACh EC20 PAM; 0% = ACh EC20, 100% = ACh EC100 | activation, % at 3 µM | P08912 | hit rate 0.3% among 360,000;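 active means activation above the run cutoff, the mean activation of all test compounds plus 3 SD, cut at about 18% in these data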
#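 system = human M5 receptor in CHO-K1 cells | compound = one concentration, 3 µM final (nominal) | schedule = Post-acetylcholine fluorescence recording 140 s | signal = Fluo-8 calcium dye fluorescence, kinetic read | benchmarks = low control EC20 acetylcholine (0%), high control EC100 acetylcholine (100%) | repeats = singlicate, one well per test compound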
# Starred values were filed as active, the others as inactive. Hits are enriched below; roughly 1.8% of the tested compounds scored in any of these assays.
SMILES,CHRM4 PAM,CHRM4 antagonist,CHRM5 agonist,M4 ag,CHRM5 antagonist,CHRM5 PAM
C[N+]1(C)CCCC(OC(=O)C(O)(c2ccccc2)c2ccccc2)C1 (stereo not given),-17,99*,-2,0,99*,-19
CC(C)(C)NC(=O)CSc1nnc(-c2ccccn2)n1Cc1ccccc1,12,5,0,1,2,9
CCCCNC(=O)NS(=O)(=O)c1ccc(C)cc1,-1,-5,15,1,1,-7
CCc1nc2ccc(C(=O)N3CCCCC3)cn2c1N(C)CCCc1ccccc1,-11,33*,-3,5,2,-16
CCCOc1ccc(C(O)(CCC)CCN2CCCCC2)cc1 (stereo not given),-20,21,-8,3,21,-24
COc1ccccc1C(CNC(=O)c1cccc(S(=O)(=O)Nc2ccc(C)cc2)c1)N(C)C (stereo not given),-14,32*,-7,0,99*,-14
CCn1c(=O)c(=O)[nH]c2cc(C(=O)Nc3ccc(S(=O)(=O)N4CCCC4)cc3)ccc21,31*,10,3,0,-1,-4
CCOC(=O)c1ccc(N2CCN(c3ccccc3F)CC2)c(NC(=O)Nc2ccccc2)c1,-12,36*,0,11,40*,-18
Cc1cc(C)cc(N(CCC(=O)O)S(=O)(=O)c2ccc(Cl)cc2)c1,-3,36*,1,-1,-10,7
CC(C)n1c(/N=C/c2ccccc2O)nc2ccccc21,0,-8,0,1,-9,21*
COc1ccccc1C(=O)NCC(=O)NCCc1ccc(Cl)cc1,8,-9,0,2,10,1
CCN1/C(=c2/s/c(=C3/C(=O)N(c4ccccc4)N=C3C)n(CC)c2=O)C=Cc2ccccc21,-6,-1,2,1,12,1
O=C(OCCN1CCCC1)C1(c2ccccc2)CCCC1,-23,94*,-8,2,99*,-23
Nc1ccc(S(=O)(=O)NC(Cc2ccccc2)C(=O)O)cc1 (stereo not given),-7,1,0,-1,13,-7
CCC(=O)Nc1nc2c(c(=O)[nH]1)CCCC2,5,-17,-4,1,-2,7
S=C(c1ccccc1)N1CCCc2ccccc21,38*,-12,-5,-3,-10,6
Cc1ccnc2nc(C(=O)Nc3nccs3)nn12,13,-5,-3,2,-2,-3
CNc1sc(C(=O)c2cccs2)c(N)c1-c1nc2ccccc2s1,1,34*,2,2,20,6
Cc1c(CCOC(=O)C23CC4(C)CC(C)(CC(C)(C4)C2)C3)sc[n+]1CC(=O)c1ccccc1,-12,9,-10,0,16,-17
COc1ccc(NC2=NCC(=O)N2Cc2cccs2)cc1,4,-8,1,-1,-16,21*
CCOC(=O)C1(C(=O)OCC)C(C(=O)c2ccccc2)C1c1ccccc1 (stereo not given),-8,10,-2,3,26,-14
O=C(c1cccc(Br)c1)c1nc2ccccc2[nH]c1=O,4,-8,1,4,5,-3
CC(OC(=O)C1CCCCC1)C(=O)Nc1ccc(S(N)(=O)=O)cc1 (stereo not given),22*,-25,0,1,-11,1
O=C(C[n+]1cc(-c2ccc(Cl)cc2)n2c1CCC2)N1c2ccccc2Sc2ccccc21,-19,97*,-10,9,99*,-18
Cc1c(CC(=O)NCCCC(=O)O)c(=O)oc2cc3oc4c(c3cc12)CCCC4,-2,8,-3,0,9,-1
SMILES,CHRM4 PAM,CHRM4 antagonist,CHRM5 agonist,M4 ag,CHRM5 antagonist,CHRM5 PAM
CC(C)N(C)S(=O)(=O)c1ccc(NC(=O)C2=COCCO2)cc1,2,0,4,4,14,2
Cc1ccc(/C=C2\CCC3=C2OC(N)=C(C#N)C3c2ccc(C)cc2)cc1 (stereo not given),1,30*,4,15,33*,-28
Cc1ccc(-n2nc3ccc(N)cc3n2)cc1Cl,-3,10,1,-1,4,-3
Cc1ccc2cc(C#N)c(SCC(=O)NCC3CCCO3)nc2c1 (stereo not given),26*,-3,-1,1,-6,6
O=[N+]([O-])c1cccc(OCCCN2CCC(Cc3ccccc3)CC2)c1,-17,38*,-25,14,6,-32
O=c1c2cc(NC(=S)NCCCN3CCC(Cc4ccccc4)CC3)ccc2nc2n1CCCCC2,-29,44*,3,20,14,-20
COc1ccc(/C=C2\SC(=O)N(CC(=O)NCCC(C)C)C2=O)cc1OC,-1,-1,7,1,-10,19*
CCN(C1CCCCC1)S(=O)(=O)c1ccc(S(=O)(=O)NCCc2ccncc2)cc1,-9,9,1,5,-1,-10
NC(=O)c1nsc(C(=O)N(c2cccc(F)c2)C(C(=O)NC2CCCC2)c2ccc(O)cc2)c1N (stereo not given),-7,9,1,1,-4,5
COc1ccc(NC(=O)C2CCCNC2)cc1OCC(C)C (stereo not given),-1,7,-6,1,4,-2
COC(=O)C1(c2ccccc2)NC(c2cccs2)C2C(=O)N(C)C(=O)C21 (stereo not given),-3,6,-5,0,-4,0
COC(=O)c1c(Sc2ccccc2)c2ccccc2n1C,-6,-4,58*,-1,24,-19
OCc1ccnc2c(O)cccc12,7,1,0,1,1,22*
CC[N+](C)(CC)CCC(c1ccccc1)C1CCCCC1 (stereo not given),-15,97*,-26,0,99*,-32
CC(C)N1CCCC(C)(C(=O)Nc2nccc3ccccc23)C1 (stereo not given),3,-4,-1,0,0,-4
COc1cc(OC)cc(C(=O)N[C@H](C(=O)OCC(=O)c2ccc(C)c([N+](=O)[O-])c2)C(C)C)c1,4,-20,-5,6,1,5
COC(=O)[C@]12CCCCC=C1N(CCc1ccc(OC)c(OC)c1)C(=O)[C@H](CC(=O)N1CCN(C(=O)C3CC3)CC1)C2,1,-12,5,11,-3,-3

# Assay outcomes as filed in PubChem BioAssay.
